Reference: ChEMBL document CHEMBL3286389, “Targeting class A and C serine β-lactamases with a broad-spectrum boronic acid derivative” (J Med Chem, 2014)
pKi: −log10 of the molar value.

How the values were obtained:
[1] = Competitive inhibition of wild type beta-lactamase TEM-1 (unknown origin) expressed in Escherichia coli using 6-beta-furylacryloylamido-penicillanic acid as substrate by spectrophotometry
Summary of the method: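 TEM-1, purified. Reactions started by 0.3 nM enzyme in the AmpC assay buffer (50 mM Tris pH 7.0). FAP substrate, absorbance change at 340 nm. Inhibitor stocks were 50 mM in DMSO, diluted in phosphate pH 7. Ki from comparison of progress curves with and without inhibitor.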

[2] = Competitive inhibition of Escherichia coli beta-lactamase AmpC using nitrocefin as substrate by UV-Vis spectrophotometry
Summary of the method: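 Pinacol esters were tested uncleaved and hydrolysed to free acid in 50 mM phosphate pH 7.4. Ki derived from IC50 plots assuming competitive inhibition.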

[3] = Competitive inhibition of Escherichia coli beta-lactamase AmpC N289A mutant using nitrocefin as substrate by UV-Vis spectrophotometry

SMILES | pKi [1] | pKi [2] | pKi [3]
O=C(Cc1cccs1)N[C@H](B(O)O)c1cccc(C(=O)O)c1 | 7.19 | 9.00 | –
CC(=O)/C=C/c1c(B(O)O)sc2ccccc12 | – | 6.62 | –
O=C(O)/C=C/c1c(B(O)O)sc2ccccc12 | – | 7.05 | 7.30
OB(O)c1cc2ccccc2s1 | 4.30 | – | –
